ABCB1 block – ABCB1 efflux pump inhibitors, primary screen, cell-based, multiplex, flow cytometry, ABCG2 counter-screen; CCRF-Adr cells, JC-1 efflux; inhibition, % at 6.6 µM; AID 1326, 2008; 190,000 tested, 0.067% active; ATP-dependent translocase ABCB1 (Homo sapiens), P08183; in the data active = inhibition above about 40%;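 note: 0% = vehicle and 100% = reference inhibitor; higher value means more JC-1 retained so stronger ABCB1 efflux block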
WT yeast gro inh – growth inhibition of WT strain, primary screen, mitochondrial fusion inhibitor project, WT and mutant strains, chemical genetic; inhibition, % at 10 µM; mitochondrial fusion phenotypic screen; 190,000 tested, 2.1% active; in the data active = inhibition above about 58%; tested in S. cerevisiae
MEKK2wt PB1 HTS – modulators of MEK5 binding to wildtype MEKK2, primary screen, biochemical, multiplex bead flow cytometry, Alexa488-MEK5 | Mitogen-activated protein kinase kinase kinase 2 (Homo sapiens), Q9Y2U5 | binding response (% of control), % at 10 µM | Alexa488-MEK5 binding to MEKK2 WT; actives lie on both sides | 290,000 tested, 1.1% active; in the data active = binding response below about 67% or above about 130%
MEKK2 mut-MEK5 – MEK5 binding signal on mutant MEKK2 PB1, primary screen, biochemical, multiplex bead flow cytometry, Alexa488-MEK5. 290,000 tested, 0.35% active. percent response, % at 10 µM. AID 1530, 2009. Alexa488-MEK5 binding to MEKK2 mutant; in the data active = percent response above about 24%, passing the limit was not always enough
MEKK3 PB1 HTS – modulators of MEKK3-MEK5 PB1 binding, primary screen, biochemical, wildtype MEKK3, multiplex bead flow cytometry, Alexa488-MEK5; Mitogen-activated protein kinase kinase kinase 3 (Homo sapiens), Q99759; bead-based flow cytometry, Alexa488-MEK5 binding to MEKK3; actives lie on both sides; 0 = blocked by unlabeled MEK5, 100 = vehicle; binding response (% of control), % at 10 µM; 290,000 tested, 1.4% active; AID 1529, 2009;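 active = binding response more than 3 SD above or below the average of its plate-row segment, actives on both sides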;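 note: Alexa488 bead fluorescence after subtracting the streptavidin-only scavenger bead signal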
ABCG2 block – ABCG2 efflux pump inhibitors, primary screen, multiplex with ABCB1, IgMXP3 cells, flow cytometry. 190,000 tested, 0.1% active. JC-1 efflux. AID 1325, 2008. Broad substrate specificity ATP-binding cassette transporter ABCG2 (Homo sapiens), Q9UNQ0. inhibition, % at 6.6 µM;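 active = inhibition above 80%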;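 note: 0% = DMSO and 100% = nicardipine control wells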
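Times: 10 min at 25 °C | Test system: Two drug-resistant human cell lines, ABCG2 and ABCB1 | Quantity: 3 million cells/mL final, two lines in 1:1 ratio | Signal: Flow cytometry, 530 nm JC-1 signal | Dosing: Compound at 6.6 µM | Controls: Nicardipine and DMSO wells | Reagent: JC-1 as fluorescent efflux pump substrate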
MEKK2wt confirm – modulators of MEK5 binding to wildtype MEKK2, confirmation, biochemical, single concentration, multiplex bead flow cytometry. binding response (% of control), % at 10 µM. Alexa488-MEK5 binding to MEKK2 WT; actives lie on both sides. 5,900 tested, 2.4% active. AID 1892, 2009. shares compounds with MEKK3 PB1 HTS; in the data active = binding response below about 16% or above about 210%; inactive = in between
MEKK2mut confirm – mutant MEKK2 PB1-MEK5 binding signal retest – biochemical, single concentration, multiplex bead flow cytometry, confirmation. shares compounds with MEKK3 PB1 HTS. Alexa488-MEK5 binding to MEKK2 mutant. percent response, % at 10 µM. 5,900 tested, 2% active. AID 1893, 2009; in the data active = percent response mostly above about 71%, no sharp cut-off; inactive = mostly below about 38%;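 note: higher means compound restores mutant binding toward wildtype level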
MEKK3 confirm – MEKK3 wild-type PB1 binding to MEK5, inhibitors, confirmation, biochemical, bead multiplex flow cytometry, single concentration, wildtype; shares compounds with MEKK3 PB1 HTS; Alexa488-MEK5 binding to MEKK3; active compounds read low; binding response (% of control), % at 10 µM; 5,900 tested, 1.8% active; AID 1894, 2009;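 active = binding response below 72% of control, or above a set upper limit, though filed actives all read lower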;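 note: 100% = DMSO only wells and 0% = binding blocked by excess unlabeled MEK5; lower values mean stronger disruption of MEK5 binding to MEKK3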
* hit, by the source's call; nt = no result shown; [ ] = another dose, or the depositor's remark. Rows were chosen to be rich in hits. Some 3.5% of all compounds tested hit in one or more screens of this group.

SMILES	ABCB1 block	WT yeast gro inh	MEKK2wt PB1 HTS	MEKK2 mut-MEK5	MEKK3 PB1 HTS	ABCG2 block	MEKK2wt confirm	MEKK2mut confirm	MEKK3 confirm
CS(=O)(=O)N(CC(=O)N1CCN(c2ccccc2F)CC1)c1cccc(C(F)(F)F)c1	0	3	93	1	99	12	nt	nt	nt
Cc1cc(=O)[nH]c(SC(C(=O)O)c2ccccc2)n1 (configuration not stated)	0	-20	99	-1	101	-10	nt	nt	nt
Cc1ccc(NC(=O)CCc2nnc3ccc(NCc4ccco4)nn23)cc1	nt	nt	100	4	99	nt	nt	nt	nt
Cc1ccsc1C1Nc2ccccc2-c2nc3ccccc3n21 (configuration not stated)	1	9	108	0	103	5	nt	nt	nt
O=C(COC(=O)C1COc2ccccc2O1)Nc1cccc(S(=O)(=O)N2CCCCC2)c1 (configuration not stated)	0	17	99	0	98	1	nt	nt	nt
Cc1cc2oc(=O)cc(CN3CCCc4ccccc43)c2cc1C	0	7	nt	228*	105	3	92	-13	100
c1ccc(-c2cn3nc(-c4ccccc4)c(-c4ccccc4)nc3n2)cc1	1	-10	63*[inhibitor]	-5	107	2	61	-20	93
CCOc1ccccc1NC(=O)c1sc2nc(C)nc(N3CCOCC3)c2c1C	nt	nt	98	-5	95	nt	nt	nt	nt
CN1CCC(=O)N([C@H](CSc2ccccc2)c2ccccc2)CC1	nt	nt	109	0	101	nt	nt	nt	nt
COc1ccc(C2=NO[C@@H]3[C@@H]4C[C@@H]([C@H]5C(=O)N(C)C(=O)[C@@H]45)[C@H]23)cc1	1	8	107	2	153*	2	101	-1	100
Cc1ccc(NC(=O)CC2SC(=NCC3CCCO3)NC2=O)cc1Cl (configuration not stated)	0	-3	101	-1	139*	12	96	-6	102
CC1CC(C)(C)NC(=S)N1CCC(=O)N1CCc2ccccc2C1 (configuration not stated)	1	10	96	-2	103	7	nt	nt	nt
CCCCc1n[nH]c(=S)n1Cc1ccc(C)cc1	-1	11	65	-17	48*[inhibitor]	-2	104	2	106
CCCCCc1cc(=O)oc2c(C(CCN3CCCC3)c3ccc(N(C)C)cc3)c(OC)cc(OC)c12 (configuration not stated)	nt	nt	151*	42*	118	nt	184	83*	108
CCOC(=O)Cc1nc2ccccc2[nH]1	-1	-1	106	6	109	-4	nt	nt	nt
Cc1cccc(NC(=S)N(CCCN2CCCC2)Cc2cccn2Cc2ccc(Cl)cc2)c1	4	78*	206*	65*	110	7	169	41	109
CN(C)CCCNc1cc(-c2ccccc2)nc2cc(-c3cccc(F)c3)nn12	nt	nt	192*	40*	108	nt	179	35	105
O=C(CN1C(=O)COc2ccccc21)c1ccc(Cl)cc1	0	19	117	5	122*	2	95	1	102
CC1(C)CC(=O)C2(CC3=C(CC(C)(C)CC3=O)O2)C(=O)C1	0	12	103	6	108	0	nt	nt	nt
CC(CC(=O)NNC(=O)c1cccc(Cl)c1)c1ccccc1 (configuration not stated)	nt	nt	107	3	101	nt	nt	nt	nt
C/C(=N\Nc1ccc([N+](=O)[O-])cc1)c1ccc(C#N)cc1	nt	nt	95	-8	95	nt	nt	nt	nt
O=C(c1ccco1)N1CCN(C(=O)c2ccc(COc3ccc4c(c3)CCC4)o2)CC1	0	20	-4.0*[inhibitor]	-9	0.0*[inhibitor]	2	98	-1	99
Cc1c(C(=O)N/N=C/c2ccc(O)c(Br)c2)sc(N)c1C#N	-1	-5	97	0	132*	-3	94	-6	97
C/C(CC(=O)Nc1cccc(Cl)c1Cl)=N\NC(=O)C(=O)N1CCCC1	nt	nt	99	2	98	nt	nt	nt	nt
O=C(NC1CCN(Cc2ccccc2)CC1)c1cccc(S(=O)(=O)Nc2cc(C(F)(F)F)ccc2Cl)c1	0	-4	94	-4	90	0	nt	nt	nt
SMILES	ABCB1 block	WT yeast gro inh	MEKK2wt PB1 HTS	MEKK2 mut-MEK5	MEKK3 PB1 HTS	ABCG2 block	MEKK2wt confirm	MEKK2mut confirm	MEKK3 confirm
CCO[C@H]1OC(C(=O)N2CCCCCCC2)=C[C@@H](C)[C@@H]1CCCO	1	-1	98	-7	99	1	nt	nt	nt
O=C(Nc1ccccc1)c1ccc(S(=O)(=O)N2CCOCC2)cc1	0	2	135*	10	136*	2	103	2	101
Cc1ccc(NS(=O)(=O)c2cccc(C(=O)N/N=C/c3ccc4c(c3)OCCO4)c2)c(C)c1	2	-5	110	0	129*	-1	97	-3	98
COc1ccc(C(OCC(O)CNC(C)c2ccccc2)c2ccc(OC)cc2)cc1 (configuration not stated)	nt	nt	130	8	105	nt	nt	nt	nt
O=C(O)c1ccc(Cl)c(NC(=O)C2CCCN2S(=O)(=O)c2cccc3nsnc23)c1 (configuration not stated)	1	-18	97	-1	99	3	nt	nt	nt
Cc1ccc(C(=O)C[n+]2cccc3cc(C)ccc32)cc1	1	-8	nt	nt	25*[inhibitor]	-1	102	-4	97
COc1ccc(NC(=S)NC(C)c2ccncc2)cc1OC (configuration not stated)	0	9	89	-6	88	-1	nt	nt	nt

Screening results from PubChem BioAssay.
